Laboratory results reported in ChEMBL document CHEMBL2375276, “Antibacterial oxazolidinone analogues having a N-hydroxyacetyl-substituted seven-membered [1,2,5]triazepane or [1,2,5]oxadiazepane C-ring unit” (Eur J Med Chem, 2013).
Converted amounts (≈) assume the structure as drawn.

Tests used:
Format in all cases: functional
Haemophilus influenzae = experiment: Antibacterial activity against Haemophilus influenzae SR27914 clinical isolate assessed as growth inhibition by CLSI broth microdilution method
Summary of the method: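 MIC by CLSI broth microdilution using Haemophilus test medium.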

Streptococcus pneumoniae = experiment: Antibacterial activity against Streptococcus pneumoniae SR26207 clinical isolate assessed as growth inhibition by CLSI broth microdilution method
Summary of the method: (§1)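 MIC by CLSI broth microdilution in cation-adjusted Mueller-Hinton broth; S. pneumoniae medium supplemented with 5% lysed horse blood.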

Moraxella catarrhalis = experiment: Antibacterial activity against Moraxella catarrhalis SR26840 clinical isolate assessed as growth inhibition by CLSI broth microdilution method; summary of the method: as §1
Enterococcus faecium = experiment: Antibacterial activity against Enterococcus faecium SR7940 clinical isolate assessed as growth inhibition by CLSI broth microdilution method; summary of the method: as §1
Enterococcus faecalis = experiment: Antibacterial activity against Enterococcus faecalis SR1004 clinical isolate assessed as growth inhibition by CLSI broth microdilution method; summary of the method: as §1
Staphylococcus aureus [1] = experiment: Antibacterial activity against linezolid-resistant Staphylococcus aureus NRS271 assessed as growth inhibition by CLSI broth microdilution method
Summary of the method: (§2)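 MIC by CLSI broth microdilution in cation-adjusted Mueller-Hinton broth. Lowest concentration inhibiting growth taken as MIC.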

Staphylococcus aureus [2] = experiment: Antibacterial activity against Staphylococcus aureus Smith assessed as growth inhibition by CLSI broth microdilution method; summary of the method: as §1
Staphylococcus aureus [3] = experiment: Antibacterial activity against Staphylococcus aureus SR20549 clinical isolate assessed as growth inhibition by CLSI broth microdilution method; summary of the method: as §1
Staphylococcus aureus [4] = experiment: Antibacterial activity against methicillin-resistant Staphylococcus aureus SR3637 infected in JCL/ICR mouse systemic infection model assessed as mortality administered as iv measured over 7 days; details: 168 h
Summary of the method: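 Five-week-old male JCL/ICR mice (20–25 g), five per group. Infected intraperitoneally with 0.5 or 1.0 mL bacterial suspension (about 100× LD50). Intravenous dosing 1 h post-infection. Mortality followed 7 days; ED50 with 95% confidence limits by logit method.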

Staphylococcus aureus [5] = experiment: Antibacterial activity against methicillin-resistant Staphylococcus aureus SR3637 assessed as growth inhibition by CLSI broth microdilution method; summary of the method: as §2
Staphylococcus aureus [6] = experiment: Antibacterial activity against methicillin-resistant Staphylococcus aureus SR3637 infected in JCL/ICR mouse systemic infection model assessed as mortality administered as po measured over 7 days; details: 168 h
Summary of the method: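 Five-week-old male JCL/ICR mice (20–25 g), five per group. Infected intraperitoneally with 0.5 or 1.0 mL bacterial suspension (about 100× LD50). Oral dosing 1 h post-infection. Mortality followed 7 days; ED50 with 95% confidence limits by logit method.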

SMILES | MIC (Haemophilus influenzae) [µg/mL] | MIC (Streptococcus pneumoniae) [µg/mL] | MIC (Moraxella catarrhalis) [µg/mL] | MIC (Enterococcus faecium) [µg/mL] | MIC (Enterococcus faecalis) [µg/mL] | MIC (Staphylococcus aureus [1]) [µg/mL] | MIC (Staphylococcus aureus [2]) [µg/mL] | MIC (Staphylococcus aureus [3]) [µg/mL] | ED50 (Staphylococcus aureus [4]) [mg/kg] | MIC (Staphylococcus aureus [5]) [µg/mL] | ED50 (Staphylococcus aureus [6]) [mg/kg]
O=C(CO)N1CCN(c2ccc(N3C[C@H](CNc4ccon4)OC3=O)cc2F)CCN1 | 32 (≈ 73.7 µM) | 0.5 (≈ 1.15 µM) | 16 (≈ 36.8 µM) | 2 (≈ 4.6 µM) | 2 (≈ 4.6 µM) | 64 (≈ 147 µM) | 2 (≈ 4.6 µM) | 1 (≈ 2.3 µM) | – | – | –
O=C(CO)N1CCN(c2c(F)cc(N3C[C@H](Cn4ccnn4)OC3=O)cc2F)CCN1 | 8 (≈ 18.3 µM) | 0.5 (≈ 1.14 µM) | 4 (≈ 9.14 µM) | 1 (≈ 2.29 µM) | 1 (≈ 2.29 µM) | 16 (≈ 36.6 µM) | 2 (≈ 4.57 µM) | 1 (≈ 2.29 µM) | 1.71 | 1 (≈ 2.29 µM) | –
O=C(CO)N1CCN(c2c(F)cc(N3C[C@H](Cn4ccnn4)OC3=O)cc2F)CCO1 | 16 (≈ 36.5 µM) | 1 (≈ 2.28 µM) | 8 (≈ 18.2 µM) | 2 (≈ 4.56 µM) | 2 (≈ 4.56 µM) | 16 (≈ 36.5 µM) | 2 (≈ 4.56 µM) | 1 (≈ 2.28 µM) | – | – | –
O=C1O[C@@H](Cn2ccnn2)CN1c1cc(F)c(N2CCNOCC2)c(F)c1 | 8 (≈ 21 µM) | 0.5 (≈ 1.31 µM) | 4 (≈ 10.5 µM) | 1 (≈ 2.63 µM) | 2 (≈ 5.26 µM) | 16 (≈ 42.1 µM) | 2 (≈ 5.26 µM) | 1 (≈ 2.63 µM) | – | – | –
O=C(CO)N1CCN(c2c(F)cc(N3C[C@H](CNc4ccon4)OC3=O)cc2F)CCN1 | 16 (≈ 35.4 µM) | 0.125 (≈ 0.276 µM) | 16 (≈ 35.4 µM) | 1 (≈ 2.21 µM) | 0.25 (≈ 0.553 µM) | 8 (≈ 17.7 µM) | 0.5 (≈ 1.11 µM) | 0.5 (≈ 1.11 µM) | 2.18 | 0.5 (≈ 1.11 µM) | 2.83
O=C(CO)N1CCN(c2c(F)cc(N3C[C@H](CNc4ccon4)OC3=O)cc2F)CCO1 | 16 (≈ 35.3 µM) | 0.25 (≈ 0.551 µM) | 4 (≈ 8.82 µM) | 1 (≈ 2.21 µM) | 0.5 (≈ 1.1 µM) | 8 (≈ 17.6 µM) | 0.5 (≈ 1.1 µM) | 0.25 (≈ 0.551 µM) | > 10 | 0.25 (≈ 0.551 µM) | –
O=C1O[C@@H](CNc2ccon2)CN1c1cc(F)c(N2CCNOCC2)c(F)c1 | 16 (≈ 40.5 µM) | 0.125 (≈ 0.316 µM) | 4 (≈ 10.1 µM) | 1 (≈ 2.53 µM) | 0.5 (≈ 1.26 µM) | 16 (≈ 40.5 µM) | 1 (≈ 2.53 µM) | 0.5 (≈ 1.26 µM) | – | – | –
CC(=O)NC[C@H]1CN(c2ccc(N3CCNN(C(=O)CO)CC3)c(F)c2)C(=O)O1 | 16 (≈ 39.1 µM) | 1 (≈ 2.44 µM) | 8 (≈ 19.5 µM) | 4 (≈ 9.77 µM) | 2 (≈ 4.88 µM) | 64 (≈ 156 µM) | 2 (≈ 4.88 µM) | 4 (≈ 9.77 µM) | – | – | –
CC(=O)NC[C@H]1CN(c2cc(F)c(N3CCNN(C(=O)CO)CC3)c(F)c2)C(=O)O1 | 8 (≈ 18.7 µM) | 0.25 (≈ 0.585 µM) | 4 (≈ 9.36 µM) | 4 (≈ 9.36 µM) | 2 (≈ 4.68 µM) | 16 (≈ 37.4 µM) | 1 (≈ 2.34 µM) | 1 (≈ 2.34 µM) | – | – | –
